Screens: PubChem BioAssay, Johns Hopkins Ion Channel Center
RGS4 act = RGS4 potentiation or activation. HEK293 M3R/inducible RGS4, carbachol calcium flux Fluo4; stronger effect = lower value. 310,000 compounds, 0.92% hits. B-score at 10 µM;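 active means B-score of the integrated calcium signal more than 4 SD below the library mean, with starting fluorescence not abnormally high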;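 further: negative B-score means reduced calcium response which marks RGS4 activation or potentiation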
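Material: M3R-expressing HEK293 line, RGS4 induced by doxycycline | Schedule: Overnight RGS4 induction, 30 min dye load 37 °C, 20 min compound RT | Measured by: Fluo4 fluorescence kinetic imaging of calcium | Read-out: Integrated calcium ratio converted to B score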
MrgX1 allo act = human MrgX1 positive allosteric modulation, primary screen. MrgX1-HEK293, Fluo-4 calcium flux, FDSS; stronger effect = higher value. Q96LB2. B-score at 10 µM. 310,000 compounds, 0.63% hits;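 active means plate-corrected calcium response at least 3 library SD above typical, normal starting fluorescence, not activating the receptor alone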;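 further: compound read alongside a low EC10 to EC30 dose of BAM8-22 agonist; peak minus trough fluorescence over baseline measured at the second addition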
Target sequence (Q96LB2 whole entry, looked up): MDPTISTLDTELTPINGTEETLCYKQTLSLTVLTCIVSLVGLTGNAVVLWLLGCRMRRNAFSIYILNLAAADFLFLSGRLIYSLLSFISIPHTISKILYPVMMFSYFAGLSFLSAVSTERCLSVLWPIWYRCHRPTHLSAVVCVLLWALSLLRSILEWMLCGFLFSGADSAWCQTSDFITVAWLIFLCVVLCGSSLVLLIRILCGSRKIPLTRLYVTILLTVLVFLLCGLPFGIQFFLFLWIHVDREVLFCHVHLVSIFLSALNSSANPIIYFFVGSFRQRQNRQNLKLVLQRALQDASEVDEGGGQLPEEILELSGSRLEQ
RGS4 inh = inhibitors of human RGS4 | P49798 | HEK293 M3R/RGS4 inducible, Fluo-4 calcium flux; stronger effect = higher value; triggered by carbachol at its EC20 | B-score at 10 µM | 310,000 compounds, 0.45% hits | AID 463165;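 active means B-score, a plate-corrected calcium signal, over three deviations above library mean, with baseline fluorescence within five deviations of library mean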;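 further: RGS4 expression induced by doxycycline in cells with stable M3 receptor; B-score is computed from the integrated fluorescence ratio over baseline after carbachol; higher B-score means a larger calcium signal and so more RGS4 inhibition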
Target sequence (P49798 whole entry, looked up): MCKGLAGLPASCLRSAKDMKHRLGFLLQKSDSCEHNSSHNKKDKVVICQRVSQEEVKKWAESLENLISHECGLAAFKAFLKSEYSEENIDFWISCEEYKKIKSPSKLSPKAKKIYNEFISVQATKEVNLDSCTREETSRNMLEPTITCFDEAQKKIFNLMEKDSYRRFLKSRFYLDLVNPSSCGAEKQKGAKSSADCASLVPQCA
MrgX1 antag = human MrgX1 receptor antagonism, primary screen | 310,000 compounds, 1.3% hits | B-score at 10 µM | AID 588676 | Q96LB2 | MRGX1-HEK293 calcium flux, Fluo-4, BAM8-22 antagonism; stronger effect = lower value;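 active means calcium-response B-score plate-corrected more than 3 library SD below zero, starting fluorescence within 5 deviations, no agonist response on first addition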;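 further: peak minus trough fluorescence over baseline after final BAM8-22 challenge near maximal dose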
MrgX1 agonist = activates human MrgX1 receptor signaling | MrgX1-HEK293 cells, Fluo-4 calcium fluorescence, agonist mode; stronger effect = higher value | AID 588627 | Q96LB2 | 310,000 compounds, 0.44% hits | B-score at 10 µM;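 active means calcium response B-score plate-corrected fluorescence ratio at least 3 library SD, with starting fluorescence B-score inside 5 SD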
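Material: MrgX1-expressing HEK293 cells; input: 15,000 cells per well; doses: test compound given as first of three sequential additions; schedule: overnight plating before 1 h dye loading; technique: Fluo-4 NW calcium-flux fluorescence, kinetic read; evaluation: baseline-normalised fluorescence change ratio, B-scored; control set: plate-wise positive and negative controls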
MrgX1 antag conf = reconfirmed antagonist of human MrgX1 receptor signaling; shares compounds with MrgX1 antag; MrgX1-HEK293, BAM8-22 calcium flux, Fluo-4; stronger effect = lower value; remaining BAM8-22 calcium response % of control (stronger effect = lower value), % at 10 µM; 2,300 compounds, 19% hits;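 active means remaining agonist calcium response no higher than 100% minus 3 SD of agonist-only control wells, with starting fluorescence near control levels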;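 further: agonist BAM8-22 given at a near maximal EC90 to ECmax level; peak minus minimum fluorescence divided by baseline after agonist addition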
HEK293 Ca flux = activity in parental HEK293 cells lacking MrgX1 | Fluo-4 calcium fluorescence, FDSS | fluorescence ratio F(max-min)/F0 at 10 µM | shares compounds with MrgX1 antag | AID 624111 | 4,000 compounds, 2% hits;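 active means duplicate-averaged calcium fluorescence ratio at least three times the standard deviation of buffer wells, a nonspecific response in parental cells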
HEK293 Ca counter = MrgX1 allosteric activator counter-screen hit in parental HEK293 cells. shares compounds with MrgX1 antag. parental HEK293 calcium flux, Fluo-4 fluorescence ratio; stronger effect = higher value. fluorescence ratio F(max-min)/F0 at 10 µM. 4,000 compounds, 0.4% hits. AID 624114;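 active means calcium fluorescence ratio, averaged over duplicates, at least 3 SD of the buffer-well ratio, meaning a nonspecific response in receptor-free cells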;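 further: untransfected parental HEK293 lacking MrgX1 used as counterscreen for MrgX1 allosteric activators; fluorescence change taken during the second addition on a kinetic imager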
HEK293 Ca cntr2 = counter-screen for MrgX1 activators: effect in parental HEK293 cells; shares compounds with MrgX1 antag; Fluo-4 calcium fluorescence (FDSS); stronger effect = higher value; 4,000 compounds, 8.7% hits; AID 624115; fluorescence ratio F(max-min)/F0 at 10 µM;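 active means calcium fluorescence ratio at least three times the spread of buffer wells, meaning a non-specific response in parental cells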
* hit, by the source's call; i = inactive; . = not tested or not shown. Only some compounds are listed: those with a hit (about 3.5% of all), similar ones and a draw of the others.

SMILES	RGS4 act	MrgX1 allo act	RGS4 inh	MrgX1 antag	MrgX1 agonist	MrgX1 antag conf	HEK293 Ca flux	HEK293 Ca counter	HEK293 Ca cntr2
COC(=O)C1=C(C)N(c2ccc(OC)cc2)C(C)=C(C(=O)OC)C1c1ccccc1	i	i	i	i	i	.	.	.	.
CCCCN(C(=O)c1cc(=O)[nH]c2ccccc12)c1c(N)n(CCCC)c(=O)[nH]c1=O	i	i	i	i	i	.	.	.	.
CCCC(=O)Nc1cc(OC)c(NC(=O)NC2CCCCC2)cc1OC	i	i	i	-4.6*	i	i	i	i	i
COCCCNC(=O)c1cccc(NC(=O)c2ccccc2)c1	i	i	i	-5.6*	i	83%*	i	i	i
CC(=O)NCCc1ccc(S(=O)(=O)NC2OC(=O)c3ccccc32)cc1 (stereo not drawn)	i	i	i	-4.8*	i	i	i	i	i
Cn1nc(C(=O)Nc2cccc(Cl)c2)cc1C(=O)Nc1cccc(Cl)c1	i	i	i	-4.8*	i	i	i	i	i
COC(=O)c1ccc(NC(=S)NCCc2ccccc2C)cc1	i	i	i	-5*	i	i	i	i	i
Cc1cccc(-n2c(SCC(N)=O)nnc2-c2ccccn2)c1C	i	i	i	-8.3*	i	i	i	i	i
CCc1ccc(OCC(=O)Nc2ccc(S(=O)(=O)Nc3cc(C)on3)cc2)c(Br)c1	i	i	i	i	i	.	.	.	.
OCCNc1ncnc2c1c(-c1ccccc1)c(-c1ccccc1)n2Cc1ccco1	i	i	i	i	i	.	.	.	.
Cc1ccc(C)c(S(=O)(=O)C(C#N)c2nc3ccccc3nc2N2CC(C)OC(C)C2)c1 (stereo not drawn)	i	i	i	-7.4*	i	81%*	i	i	56*
CCOC(=O)N1CCN(c2cc(=O)n(-c3cccc(Br)c3)c(=O)[nH]2)CC1	i	i	i	i	i	.	.	.	.
Cn1cnnc1SCCC(=O)Nc1ccc(Cl)cc1	i	i	i	-5.8*	i	i	i	i	i
O=C1CC(N2CCN(Cc3ccccc3)CC2)C(=O)N1CCc1ccccc1 (stereo not drawn)	i	i	i	-5.4*	i	i	i	i	i
O=C(CCc1nnc2ccc(NCc3ccco3)nn12)Nc1ccc(F)cc1F	i	i	i	i	i	.	.	.	.
CCOc1ccccc1N1CCN(C(=O)c2cc(-c3cccnc3)nc3c(Cl)cccc23)CC1	i	i	i	-5.8*	i	i	0.42*	i	i
COc1cccc(F)c1C(C[N+](=O)[O-])c1c(N)n(C)c(=O)n(C)c1=O (stereo not drawn)	i	i	i	i	i	.	.	.	.
Cc1cccc2cc3c(N)c(C#N)sc3nc12	i	i	i	i	i	.	.	.	.
Cn1c(=O)c2sccc2n2c(CCCC(=O)NCc3ccco3)nnc12	i	i	i	i	i	.	.	.	.
CN1CCc2c(sc3c2C(=O)NC(c2ccccc2)N3)C1 (stereo not drawn)	i	i	i	-9.5*	i	i	i	i	i
Cc1ccc(CNc2cnccn2)cc1	i	i	i	-6.1*	i	i	i	i	i
O=C(O)CCCC(=O)Nc1ccccc1C(=O)N1CCCC1	i	i	i	-5.5*	i	i	i	i	i
Cc1ccc(S(=O)(=O)Nc2ccc(C(=O)N3CCCC3)cc2)c(C)c1NS(C)(=O)=O	i	i	i	i	i	.	.	.	.
COc1ccc2c(c1)c(C(O)CN1CCN(Cc3ccc4c(c3)OCO4)CC1)c(C)n2C (stereo not drawn)	i	i	i	i	i	.	.	.	.
CC(=O)Nc1ccc(NC(=O)COC(=O)Cc2c[nH]c3ccccc23)cc1	i	i	i	-6*	i	i	i	i	i
SMILES	RGS4 act	MrgX1 allo act	RGS4 inh	MrgX1 antag	MrgX1 agonist	MrgX1 antag conf	HEK293 Ca flux	HEK293 Ca counter	HEK293 Ca cntr2
CC12CCC(=O)N1C(C(=O)Nc1nc3ccc(S(C)(=O)=O)cc3s1)CS2 (stereo not drawn)	i	i	i	i	i	.	.	.	.
Cc1nc2ccc(N)cc2s1	i	i	i	-5.6*	i	i	i	i	i
CC(C(=O)c1ccc(-c2ccccc2)cc1)[n+]1ccccc1 (stereo not drawn)	i	i	i	i	i	.	.	.	.
Cc1ccc(C)c(Cn2nc(-c3cc(C)ccc3C)ccc2=O)c1	i	i	i	i	i	.	.	.	.
C[N+]1(CCCOC(=O)C2(c3ccccc3)CCCC2)CCOCC1	i	i	i	i	i	.	.	.	.
O=C1c2cccc3c(N4CCCCC4)ccc(c23)C(=O)N1CCO	i	i	i	i	i	.	.	.	.
Cc1nc2cc(C(=O)NCc3ccc4c(c3)OCO4)ccc2n1-c1ccc(Br)cc1	i	i	i	-4.8*	i	i	i	i	i
CCOC(=O)C1=C(C)N(c2ccc(C)cc2)C(=O)/C1=C\c1ccc(O)c(OC)c1	i	i	i	i	i	.	.	.	.
Cc1ccc(NS(=O)(=O)c2ccc(C(=O)N3CCN(c4ncccn4)CC3)cc2)cc1	i	i	i	-5.4*	i	i	i	i	i
CCCCC(=O)Oc1c(S(=O)(=O)c2ccc(C)cc2)c(C)nn1C(C)(C)C	i	i	i	-5.2*	i	i	i	i	i
CCCC1=C(C(=O)OCC)C(c2ccncc2)n2ncnc2N1 (stereo not drawn)	i	i	i	-6.1*	i	i	i	i	i
O=C(CSc1nnc(NC(=O)c2cc(Br)ccc2Cl)s1)NCC1CCCO1 (stereo not drawn)	i	i	i	-13*	i	i	i	i	i
Cc1nn(C)c(-c2n[nH]c(=S)n2-c2ccccc2)c1Cl	i	i	i	-4.7*	i	i	i	i	i
O=C(Nc1nnc(C2=COCCO2)o1)c1cccc([N+](=O)[O-])c1	i	i	i	i	i	.	.	.	.
COc1cccc(CNC(=O)CCC2CCCN(C(=O)c3ccc(C)nc3)C2)c1 (stereo not drawn)	i	i	i	i	i	.	.	.	.
